Results: ChEMBL document CHEMBL2057196, “Discovery of a novel class of potent human deoxyuridine triphosphatase inhibitors remarkably enhancing the antitumor activity of thymidylate synthase inhibitors” (J Med Chem, 2012)

Columns and labels:
[1] = Inhibition of Escherichia coli dUTPase
[2] = Antiproliferative activity against human HeLaS3 cells at 30 uM after 72 hrs by crystal violet assay; type: functional, HeLa S3
Summary of the method: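 HeLa S3 cells grown in RPMI1640 with 10% FBS, seeded at 1500 cells/well and left 24 h at 37 °C, 5% CO2. Compound (1–100 μM) or DMSO vehicle added, then 72 h incubation. Growth read by crystal violet staining, OD540. […] Average of three independent assays.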

[3] = Potentiation of antiproliferative activity of FdUrd against human HeLaS3 cells assessed as compound concentration causing 50% reduction in 1 uM FdUrd T/C value after 24 hrs by crystal violet assay; type: functional, cell-based, HeLa S3
Summary of the method: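 HeLa S3 cells seeded at 1500 cells/well and pre-incubated 24 h. Compound (1–100 μM) or DMSO added together with FdUrd (1 μM) for 24 h. Thymidine (30 μM) then added for a further 48 h. Crystal violet read-out at OD540. EC50 is the concentration that halves the FdUrd T/C (%), taken from the curve. Mean of three independent assays ± SD.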

[4] = target: T1, Deoxyuridine 5'-triphosphate nucleotidohydrolase, mitochondrial (Homo sapiens, UniProt P33316); assay: Inhibition of human dUTPase assessed as production of [5-3H]dUMP from [5-3H]dUTP after 15 mins measured by HPLC analysis
T1 sequence (P33316 whole entry): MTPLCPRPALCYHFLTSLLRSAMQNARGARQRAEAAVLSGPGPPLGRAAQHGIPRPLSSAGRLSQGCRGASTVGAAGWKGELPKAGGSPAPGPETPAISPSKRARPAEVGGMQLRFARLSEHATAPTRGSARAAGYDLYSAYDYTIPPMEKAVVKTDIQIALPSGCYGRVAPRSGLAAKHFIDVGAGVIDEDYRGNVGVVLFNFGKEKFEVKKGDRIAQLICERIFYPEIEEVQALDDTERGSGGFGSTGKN

Mus musculus = assay: Toxicity in Balb/c-A JcL-nu mouse bearing human MX1 cells assessed as decrease in body weight at 300 mg/kg/day, po administered for 15 days and co-treated with 5-Fu; type: organism-based; parameters: route oral; details: in vivo, 336 h, in the assay text read “for 14 days” for “for 15 days”
Summary of the method: (§1)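 Five-week-old Balb/cA JcL-nu mice given sc MX-1 tumor fragments (~2 mm) by trocar. Treatment for 14 days: 5-FU 15 mg/kg/day by osmotic-pump continuous infusion, and/or oral compound. Vehicle was 2.5% DMA, 2.5% Tween 80, 10% Cremophor, 0.5% HPMC. Tumor size and body weight measured twice weekly. TV = length × width² × 0.5. RTV = TV day 15/day 0. IR = (1 − treated/control mean RTV) × 100.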

MX1 [5] = assay: Potentiation of antitumor activity of 5-Fu against human MX1 cells xenografted in Balb/c-A JcL-nu mouse assessed as decrease in tumor volume at 300 mg/kg/day, po for 14 days measured on day 15 relative to control (reference value: 11.4 +/- 3.74); type: functional; summary of the method: as §1
[6] = AUCt in Balb/c-A mouse at 50 mg/kg, po in a solution containing 2.5% DMA, 2.5% Tween 80 and 10% cremophor EL; type: ADME, organism-based; parameters: dose 50 mg/kg, route oral; details: plasma
Summary of the method: (§2)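 Male Balb/c-A mice aged 6–9 weeks (n = 2), single oral dose; plasma drug levels measured by UPLC.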

MX1 [7] = assay: Potentiation of antitumor activity of 5-Fu against human MX1 cells xenografted in Balb/c-A JcL-nu mouse assessed as tumor growth inhibition at 300 mg/kg/day, po for 14 days measured on day 15 relative to control; type: functional; details: read-out: GI; summary of the method: as §1
[8] = Antiproliferative activity against human HeLaS3 cells after 72 hrs by crystal violet assay; details: HeLa S3, 72 h
[9] = Tmax in Balb/c-A mouse at 50 mg/kg, po in a solution containing 2.5% DMA, 2.5% Tween 80 and 10% cremophor EL; type: ADME, organism-based; parameters: dose 50 mg/kg, route oral; details: in vivo; summary of the method: as §2
MX1 [10] = assay: Antitumor activity against human MX1 cells xenografted in Balb/c-A JcL-nu mouse assessed as tumor growth inhibition at 300 mg/kg/day, po for 14 days measured on day 15 relative to control; type: functional; details: read-out: GI; summary of the method: as §1
[11] = Half life in Balb/c-A mouse at 50 mg/kg, po in a solution containing 2.5% DMA, 2.5% Tween 80 and 10% cremophor EL; type: ADME, organism-based; parameters: dose 50 mg/kg, route oral; details: in vivo; summary of the method: as §2
MX1 [12] = assay: Antitumor activity against human MX1 cells xenografted in Balb/c-A JcL-nu mouse assessed as tumor volume at 300 mg/kg/day, po for 14 days measured on day 15 (reference value: 2048 +/- 693.7 mm3); type: functional; summary of the method: as §1
MX1 [13] = assay: Potentiation of antitumor activity of 5-Fu against human MX1 cells xenografted in Balb/c-A JcL-nu mouse assessed as tumor volume at 300 mg/kg/day, po for 14 days measured on day 15 (reference value: 2048 +/- 693.7 mm3); type: functional; summary of the method: as §1
[14] = Cmax in Balb/c-A mouse at 50 mg/kg, po in a solution containing 2.5% DMA, 2.5% Tween 80 and 10% cremophor EL; type: ADME, organism-based; parameters: dose 50 mg/kg, route oral; details: in vivo; summary of the method: as §2
MX1 [15] = assay: Antitumor activity against human MX1 cells xenografted in Balb/c-A JcL-nu mouse assessed as decrease in tumor volume at 300 mg/kg/day, po for 14 days measured on day 15 relative to control (reference value: 11.4 +/- 3.74); type: functional; summary of the method: as §1
MX1 [16] = assay: Antitumor activity against human MX1 cells xenografted in Balb/c-A JcL-nu mouse assessed as tumor growth inhibition at 15 mg/kg/day by continuous infusion for 14 days measured on day 15 relative to control; type: functional; details: read-out: GI
MX1 [17] = assay: Antitumor activity against human MX1 cells xenografted in Balb/c-A JcL-nu mouse assessed as tumor volume at 15 mg/kg/day by continuous infusion for 14 days measured on day 15 relative to control (reference value: 11.4 +/- 3.74); type: functional
MX1 [18] = assay: Antitumor activity against human MX1 cells xenografted in Balb/c-A JcL-nu mouse assessed as tumor volume at 15 mg/kg/day by continuous infusion for 14 days measured on day 15 (reference value: 2048 +/- 693.7 mm3); type: functional
Summary of the method: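 Five-week-old Balb/cA JcL-nu mice with MX-1 human breast carcinoma fragments (~2 mm) implanted sc by trocar, tumour maintained by sc serial transplantation. 5-FU given by continuous infusion via osmotic pump for 14 days; vehicle 2.5% DMA, 2.5% Tween 80, 10% Cremophor, 0.5% HPMC. Tumour size measured twice weekly; TV = length × width² × 0.5, read on day 15.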

[19] = Homo sapiens, HeLa S3, 24 h, read-out: EC50

For O=c1ccn([C@H]2C[C@H](O)[C@@H](COP(=O)(O)NP(=O)(O)OP(=O)(O)O)O2)c(=O)[nH]1, the Ki [1] was 5 µM.

In the case of CC(C)(CCCOCn1ccc(=O)[nH]c1=O)NS(=O)(=O)c1ccccc1, the T/C [2] is reported as 96%, the EC50 [3, 19] is reported as 5.1 µM and the EC50 ([3]; hela s3) is reported as “Dose-dependent effect”.

Work on O=c1ccn([C@H]2C[C@H](O)[C@@H](COP(=O)(O)CP(=O)(O)OP(=O)(O)OCc3ccccc3)O2)c(=O)[nH]1 yielded a Ki [1] of 0.3 µM.

In the case of O=c1ccn(COCCOS(=O)(=O)NS(=O)(=O)c2ccccc2)c(=O)[nH]1, the IC50 [4] is reported as 3.1 µM and the EC50 ([3]; hela s3) is reported as “Not Active”.

In the case of COc1cc(C)ccc1S(=O)(=O)NC(C)(C)CCCOCn1ccc(=O)[nH]c1=O, the IC50 [4] is reported as 19.5 µM and the EC50 [3, 19] is reported as 14.1 µM.

COc1cccc(S(=O)(=O)NC(C)(C)CCCOCn2ccc(=O)[nH]c2=O)c1 gave an IC50 [4] of 1.2 µM and an EC50 [3, 19] of 1.1 µM.

COc1ccc(S(=O)(=O)NC(C)(C)CCCOCn2ccc(=O)[nH]c2=O)cc1 gave an IC50 [4] of 18.2 µM and an EC50 [3, 19] of 14.9 µM.

With CC(C)(CCCOCn1ccc(=O)[nH]c1=O)NS(=O)(=O)c1ccccc1Cl the IC50 [4] was 9.4 µM and the EC50 [3, 19] was 7.93 µM.

Molecule CC(C)(CCCOCn1ccc(=O)[nH]c1=O)NS(=O)(=O)c1cccc(Cl)c1 has an IC50 [4] of 4.5 µM and an EC50 [3, 19] of 3.96 µM.

Work on CC(C)(CCCOCn1ccc(=O)[nH]c1=O)NS(=O)(=O)c1ccc(Cl)cc1 yielded an IC50 [4] of 5.7 µM and an EC50 [3, 19] of 4.97 µM.

CC(C)(CCCOCn1ccc(=O)[nH]c1=O)NS(=O)(=O)c1cccc(OCC2CC2)c1 gave an IC50 [4] of 0.035 µM and an EC50 [3, 19] of 0.18 µM.

For CC(C)(NS(=O)(=O)CCCOCn1ccc(=O)[nH]c1=O)c1cccc(OCC2CC2)c1, the IC50 [4] was 0.34 µM and the EC50 [3, 19] was 0.45 µM.

With C[C@@H](NS(=O)(=O)CCCOCn1ccc(=O)[nH]c1=O)c1cccc(OCC2CC2)c1 the IC50 [4] was 0.04 µM and the EC50 [3, 19] was 0.066 µM.

With C[C@H](NS(=O)(=O)CCCOCn1ccc(=O)[nH]c1=O)c1cccc(OCC2CC2)c1 the IC50 [4] was 2.5 µM and the EC50 [3, 19] was 4.15 µM.

In the case of C[C@@H](NS(=O)(=O)CCCOCn1ccc(=O)[nH]c1=O)c1ccc(F)c(OCC2CC2)c1, the Activity (Mus musculus) is reported as “Non-toxic”, the Ratio (MX1 [5]) is reported as 1.94 and the AUC(0-t) [6] is reported as 24.9 µM·h. It also gave an inhibition in vivo at 300 mg/kg/day (MX1 [7]) of 83%, an IC50 [8] of 28.3 µM and a Tmax [9] of 30 min. The inhibition in vivo at 300 mg/kg/day (MX1 [10]) was -30.9%, the half-life [11] was 84 min and the Activity (MX1 [12]) was 2698 mm3. It also gave an Activity (MX1 [13]) of 299.7 mm3, an IC50 [4] of 0.021 µM and a Cmax [14] of 15.1 µM. The Ratio (MX1 [15]) was 14.9 and the EC50 [3, 19] was 0.075 µM.

CC(C)(C)[Si](C)(C)OCCOCn1ccc(=O)[nH]c1=O gave an IC50 [4] of 100 µM.

In the case of O=c1ccn(COCCOC(c2ccccc2)(c2ccccc2)c2ccccc2)c(=O)[nH]1, the IC50 [4] is reported as over 100 µM.

In the case of CC(NS(=O)(=O)CCCOCn1ccc(=O)[nH]c1=O)c1cccc(OCC2CC2)c1 (racemic), the IC50 [4] is reported as 0.062 µM and the EC50 [3, 19] is reported as 0.14 µM.

O=c1[nH]cc(F)c(=O)[nH]1 [FLUOROURACIL] showed an inhibition in vivo at 15 mg/kg/day (MX1 [16]) of 20%, a Ratio (MX1 [17]) of 9.13 and an Activity (MX1 [18]) of 1645 mm3.
